In series [1] the test system is mitochondrial permeability transition pore (mtPTP). As to the kind of experiment: Calcium retention capacity. It counts as biochemical, mouse. To be noted: for CRC/CRC0: at 1.56 µM, average ±SEM, n≥3.
Series [2] shares this test system. Put plainly: Mitochondrial swelling assay. To be noted: for EC50: read-out: mitochondrial swelling EC50, isolated mouse liver mitochondria. The series is classed as biochemical, mouse.
Series [3] can be described thus: HeLa cell viability assay. It counts as cell-based, human. The settings on record: human, HeLa cells, with verapamil (20 µM) or CsH (2 µg/mL). The gist of the method:
(§1)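 HeLa cells are grown in DMEM with 10% FBS at 37 °C and 5% CO2, seeded at 1×10^4 per well, and left to adhere for 6 h. They are then exposed for 24 h to a range of test compound concentrations or 1% DMSO vehicle, with 20 µM verapamil or 2 µg/mL CsH present. Relative viable cell number is read with the CellTiter 96 Aqueous One kit.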

Series [4] has as its target T1, adenosine A3 (Homo sapiens, UniProt P0DMS8).
T1 sequence (P0DMS8 1-318): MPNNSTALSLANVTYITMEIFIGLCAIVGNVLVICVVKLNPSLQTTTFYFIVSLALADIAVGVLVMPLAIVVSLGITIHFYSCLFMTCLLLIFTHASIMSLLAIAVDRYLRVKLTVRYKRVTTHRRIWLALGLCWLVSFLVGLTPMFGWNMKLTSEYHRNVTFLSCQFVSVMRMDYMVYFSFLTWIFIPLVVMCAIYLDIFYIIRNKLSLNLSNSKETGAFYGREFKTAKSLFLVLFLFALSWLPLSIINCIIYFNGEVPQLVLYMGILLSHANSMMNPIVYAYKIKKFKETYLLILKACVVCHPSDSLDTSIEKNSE
As to the kind of experiment: Eurofins LeadProfilingScreen panel. It counts as binding. To be noted: read-out: inhibition of adenosine A3.

The test system of series [5] is HeLa cells. Put plainly: Oxygen consumption of HeLa cells. The series is classed as cell-based, human. To be noted: CsH present. An outline of the steps:
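HeLa monolayers are seeded at 3×10^4 per well in DMEM and cultured for 24 h. Medium is replaced by serum- and antibiotic-free unbuffered DMEM (pH 7.4) containing 2 µg/mL CsH or 20 µM verapamil. Oxygen consumption is measured on a Seahorse XF24 with sequential additions, and protein per well is quantified by BCA afterwards. Results are mean ± SD of a representative experiment, repeated four times.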

Series [6] can be described thus: Plasma stability, human. The series is classed as in vitro ADME.
Series [7] deals with human norepinephrine transporter (NET) (Homo sapiens, UniProt P23975). As to the kind of experiment: Eurofins LeadProfilingScreen panel. The series is classed as binding. To be noted: read-out: inhibition of human norepinephrine transporter (NET).
Series [8] has as its system exon 9 col6a1 morphant zebrafish. As to the kind of experiment: Zebrafish ColVI myopathy model, motor activity. The series is classed as in vivo. The settings on record: 5 and 10 µM in fish water, added at 21 hpf.
Series [9] is described as follows: Aqueous solubility. The series is classed as physicochemical. To be noted: PBS.
The subject of series [10] is isolated mouse liver mitochondria. Put plainly: Oxygen consumption of isolated mouse liver mitochondria. The series is classed as biochemical.
The nature of series [11]: Plasma protein binding, mouse. The series is classed as in vitro ADME.
Series [12] can be described thus: Plasma stability, mouse. The series is classed as in vitro ADME.
Series [13] relates to other 66 targets in the panel (GPCRs, ion channels, transporters). As to the kind of experiment: Eurofins LeadProfilingScreen panel, remaining targets. It counts as binding. The settings on record: 10 µM.
Series [14] is described as follows: Plasma protein binding, human. It counts as in vitro ADME.
Series [15] can be described thus: Microsomal stability, human liver microsomes. The series is classed as in vitro ADME. For orientation: Microsomes from liver hold many membrane-bound enzymes, among them those of drug oxidation.
Series [16] concerns human mtPTP. As to the kind of experiment: CRC of HeLa cells. The series is classed as cell-based.
A short description of series [17]: Microsomal stability, mouse liver microsomes. It counts as in vitro ADME.
Series [18] has as its system HeLa cells. As to the kind of experiment: HeLa cell viability assay. The series is classed as cell-based, human. To be noted: 24 h, CsH or verapamil present. The gist of the method:
as §1

Series [19] relates to mitochondrial permeability transition pore (mtPTP). As to the kind of experiment: Chemical activation of mtPTP. It counts as biochemical, mouse. To be noted: 1.56 µM; 10 µM Ca2+ plus PhAsO, diamide, Cu(OP)2 or NEM.
Series [20] deals with exon 9 col6a1 morphant zebrafish. As to the kind of experiment: Zebrafish ColVI myopathy model, muscle birefringence. To be noted: 48 hpf; 5 and 10 µM in fish water, added at 21 hpf; ANOVA p < 0.05. The series is classed as in vivo.
Where [21] appears, read: isolated mouse liver mitochondria.

Molecules are shown by their SMILES. In brackets after ≈: the same amount, converted by molar mass. Several values for one entry are separate records, joined by “and”; a condition that tells them apart may be missing. Equal values may be shown once.

human norepinephrine transporter (NET), sequence (P23975 whole entry): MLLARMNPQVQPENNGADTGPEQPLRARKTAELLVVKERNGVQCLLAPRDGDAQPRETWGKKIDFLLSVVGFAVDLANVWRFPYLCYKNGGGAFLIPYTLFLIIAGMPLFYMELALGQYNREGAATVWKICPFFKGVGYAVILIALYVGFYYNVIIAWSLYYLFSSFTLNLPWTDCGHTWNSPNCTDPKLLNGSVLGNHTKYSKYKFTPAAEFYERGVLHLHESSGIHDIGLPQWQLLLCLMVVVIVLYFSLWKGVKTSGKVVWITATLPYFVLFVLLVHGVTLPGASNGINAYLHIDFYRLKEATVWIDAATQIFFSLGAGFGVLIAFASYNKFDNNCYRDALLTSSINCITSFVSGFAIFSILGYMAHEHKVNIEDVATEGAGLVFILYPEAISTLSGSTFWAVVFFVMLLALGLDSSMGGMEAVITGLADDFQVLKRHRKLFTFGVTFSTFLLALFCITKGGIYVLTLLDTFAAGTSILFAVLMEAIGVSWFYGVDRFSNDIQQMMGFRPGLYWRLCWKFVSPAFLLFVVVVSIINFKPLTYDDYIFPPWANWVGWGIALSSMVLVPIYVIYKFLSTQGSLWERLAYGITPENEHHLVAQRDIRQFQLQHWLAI

Turning to `COc1cc(NC(=O)c2cc(-c3cccc(O)c3)on2)cc(OC)c1OC` [Compound 1, 5-(3-hydroxyphenyl)-N-(3,4,5-trimethoxyphenyl)isoxazole-3-carboxamide], the CRC/CRC0 in [1] (setting [21]) is given as 1.18 −0.06.
As to `COc1ccc(-c2cc(C(=O)Nc3cc(Cl)ccc3C)no2)cc1O` [Compound 46, N-(5-Chloro-2-methylphenyl)-5-(3-hydroxy-4-methoxyphenyl)isoxazole-3-carboxamide], the EC50 in [2] is 0.0076 nM. The CRC/CRC0 in series [1] (setting [21]) was found to be 10.02±0.34. In [3], the half-maximal cytotoxic concentration (CC50) at 24 h is > 50 µM.
On to `COc1ccc(-c2cc(C(=O)Nc3cc(Cl)cnc3C)no2)cc1O` [Compound 54, N-(5-Chloro-2-methylpyridin-3-yl)-5-(3-hydroxy-4-methoxyphenyl)isoxazole-3-carboxamide], for which the EC50 in [2] is 10 nM. For the same compound, the CRC/CRC0 in series [1] (setting [21]) is 10.10±1.14 and 10.1 −1.1. For the same compound, in series [3], the CC50 at 24 h is > 50 µM.
As to `Cc1c(Cl)cccc1NC(=O)c1cc(-c2ccc(F)c(O)c2)on1` [Compound 60, N-(3-Chloro-2-methylphenyl)-5-(4-fluoro-3-hydroxyphenyl)isoxazole-3-carboxamide], the inhibition at 10 µM in [4] is 51%; in series [7], 79%. Also, the “FCCP-stimulated and oligomycin-insensitive respiration” value in series [5] is recorded as “No statistically significant differences”. The half-life in series [6] was > 120 min; in [12] it was < 30 min; in series [15], > 60 min; in [17] it was < 15 min. In addition, the “motor function (spontaneous coiling events, touch-evoked response)” value in [8] is listed as “dramatic improvement in motor function”. Besides, the Aqueous solubility in [9] (pH 7.4) was found to be 16.1 µM. This compound registered a solubility in [9] (pH 7.4, aqueous buffer, Aqueous solubility) of 16 µM (≈ 5.55 µg/mL). Also, the “respiratory control ratios, FCCP-stimulated and oligomycin-insensitive respiration” value in series [10] is given as “No statistically significant differences”. The fraction unbound in series [11] was < 0.01; in series [14] it was 0.11. For the same compound, the results for the recovery in series [11] and in series [14] were 0% and 76%, respectively. Also, in series [13], the “inhibition of the other 66 targets in the panel” value is reported as ≤ 43%. The “mtPTP opening (swelling) induced by 50 µM Ca2+ load” value in series [2] (1.56 µM compound) is “abolished”. For the same compound, the microsomal CLint in series [15] is < 116 µL/min/mg; in series [17] it was > 462 µL/min/mg. The “CRC after treatment of intact HeLa cells, wash, then permeabilization” value in series [16] (1.56 µM, 30 min) is reported as “effective following treatment of intact human cells”. Further, the “CRC ratios of permeabilized HeLa cells” value in series [16] (increasing concentrations of 60) is listed as “increased CRC ratios”. In addition, the “Ca2+ load required for mtPTP opening” value in [1] (1.56 µM compound, 20 µM Ca2+ pulses, solvent control 80) was ~ 960 nmol (mg protein)^−1. For the same compound, the CRC/CRC0 in [1] (setting [21]) was 12.14±0.55 and 12.1 −0.6. For the same compound, the “compound-to-solvent CRC ratio reached on augmenting the concentration” value in series [1] (concentration-response, Figure 4D trace a) worked out at 15. In series [1] (setting [21]), the “maximum CRC ratio relative to CsA-treated mitochondria” value is reported as ~ 3 fold. The “effect on CRC in combination with 2 µM CsA” value in series [1] (various concentrations of 60 plus 2 µM CsA) is listed as “synergistic”. In series [18], the “concentration up to which not cytotoxic” value is recorded as 12.50 µM. In [3], the half-maximal cytotoxic concentration (CC50) at 24 h is 39.5 ± 4.65 µM. Further, in [19], the “mtPTP transition from closed to open after chemical activators” value is reported as “prevented”. For the same compound, in series [20], the “muscle birefringence (structural muscle defects)” value was “significant recovery of muscle defects”.
With `Cc1ccc(Cl)cc1NC(=O)c1cc(-c2ccc(F)c(O)c2)on1` [Compound 63, N-(5-Chloro-2-methylphenyl)-5-(4-fluoro-3-hydroxyphenyl)isoxazole-3-carboxamide], the CRC/CRC0 in series [1] (setting [21]) was 15.21±1.26 and 15.2 −1.3.

The term EC50 denotes the concentration that produces a half-maximal response. As a reminder, the CC50 is the concentration that lowers cell viability or growth by half. A low value points to harm at low concentration. A word on the inhibition: it is the drop in the measured response relative to a control, in per cent. The term half-life denotes how long it takes for the measured level to halve. High values mean slow decline, low ones rapid decline. As a reminder, the Aqueous solubility is the concentration that dissolves in the medium under given conditions. By solubility is commonly meant the concentration that dissolves in the medium under given conditions. A low value points to a poorly soluble substance. The fraction unbound is the share of the substance not bound to proteins or other matrix. A high value points to much free substance. What is called microsomal CLint is the rate of metabolic loss divided by the concentration. High values mean rapid turnover, low ones slow turnover.

Values taken from paper PMC4674087 (ChemMedChem, 2015).
